Measured values collected from several papers.
Protocols differ between the studies behind these lines.
Sample: plasma

| SMILES | host | route | dose | notes | Cmax |
| --- | --- | --- | --- | --- | --- |
| CO[C@H]1CC[C@H](N2C(=O)CNc3ncc(-c4ccc(C(C)(C)O)nc4)nc32)CC1 | human | oral | 7.5 mg | patients | 45.8 ng/mL |
| FC(F)(F)c1ccc(CNc2ccc(Cc3c[nH]c4ncc(Cl)cc34)cn2)cn1 | human | oral | 1600 mg | multiple doses, patients | 8770 ng/mL |
| COc1cc2c(Nc3ccc(Br)cc3F)ncnc2cc1OCC1CCN(C)CC1 | human | oral | 65 mg/m² | multiple doses, once daily, steady state, patients | 868 ng/mL |
| COc1ccc([C@@H]2CN(C(=O)[C@@H](O)CO)C[C@@]2(C)[C@@H](C)O)cc1OC1CN(c2ccc(C)cn2)C1 | human | oral | 0.5 mg | single dose, healthy volunteers | 30 ng/mL |
| CCn1c(=O)c(-c2cc(NC(=O)Nc3ccccc3)c(F)cc2Br)cc2cnc(NC)cc21 | human | oral | 150 mg | single dose, patients | 502 ng/mL |
| COCCOc1cnc2ccn([C@H](C)c3nnc4c(F)cc(-c5cnn(C)c5)cn34)c(=O)c2c1 | human | oral | 400 mg | multiple doses, once daily, patients | 5140 ng/mL |
| Cn1cc(-c2ccc(S(=O)(=O)[C@@H]3C[C@@H](C(=O)NC4(C#N)CC4)N(C(=O)C4(C(F)(F)F)CC4)C3)c(C(F)(F)F)c2)cn1 | human | oral | 10 mg | single dose, fasted, healthy volunteers | 81.3 ng/mL |
| C=C(F)C(=O)N1CCN(c2nc(OC[C@@H]3CCCN3C)nc3c2CCN(c2cccc4cccc(Cl)c24)C3)C[C@@H]1CC#N | human | oral | 600 mg | single dose, fasted | 984 ng/mL |
| CCCCC1=NC2(CCCC2)C(=O)N1Cc1ccc(-c2ccccc2S(=O)(=O)Nc2noc(C)c2C)c(COCC)c1 | human | oral | 800 mg | single dose, fed, healthy volunteers | 16200 ng/mL |
| C[C@@H](Oc1ccc(S(C)(=O)=O)cc1C(=O)N1C[C@@H]2C[C@]2(c2cc(C(F)(F)F)on2)C1)C(F)(F)F | human | oral | 25 mg | fasted, tablet | 219 nM |
| CCc1nc2c(C)cc(N3CCN(CC(=O)N4CC(O)C4)CC3)cn2c1N(C)c1nc(-c2ccc(F)cc2)c(C#N)s1 | human | oral | 300 mg | single dose, fed, healthy volunteers | 3800 ng/mL |
| CO[C@@H]1[C@H](OC(=O)N2CC(CCN3CCOCC3)C2)CC[C@]2(CO2)[C@H]1[C@@]1(C)O[C@@H]1CC=C(C)C | human | subcutaneous | 3.6 mg | single dose, healthy volunteers | 16.1 ng/mL |
| CC(C)(O)c1ccccc1-c1ccc2[nH]c(/C=C/c3ccc(C(F)(F)F)cc3)nc2c1 | male human | oral | 120 mg | single dose, fasted, healthy volunteers | 261 ng/mL |
| Cc1ccc(C(=O)N(CCCN)[C@@H](c2oc3cc(Cl)ccc3c(=O)c2Cc2ccccc2)C(C)C)cc1 | human | intravenous | 5 mg/m² | single dose, patients, infusion | 607 ng/mL |
| CC(C)(Sc1ccncc1-c1ccc(C#N)c2ccccc12)C(=O)O | male human | oral | 20 mg | single dose, fed, healthy volunteers | 181 ng/mL |
| CC(C)(C(=O)N1CCOc2c(C#N)cncc2C1)C(F)F | human | oral | 10 mg | single dose, fasted, healthy volunteers | 116 ng/mL |
| CCO[C@H]1CCN(Cc2c(OC)cc(C)c3[nH]ccc23)[C@H](c2ccc(C(=O)O)cc2)C1 | human | oral | 100 mg | multiple doses, twice daily, patients | 2640 ng/mL |
| N#CN1C[C@H](n2nc(-c3ccc(Oc4ccc(Cl)cn4)cc3)c(C(N)=O)c2N)CCC12CC2 | human | oral | 600 mg | single dose, fed | 1060 ng/mL |
| CC(C)n1cc(C#N)c2cc(-n3cc(C(=O)O)cn3)ccc21 | human | oral | 25 mg | single dose, fasted, healthy volunteers | 978 ng/mL |
| COc1cc(C(=O)NC2CCN(C)CC2)c(F)cc1Nc1ncc(C(F)(F)F)c(Oc2cccc3c2C(=O)N(C)C3)n1 | human | oral | 200 mg | multiple doses, once daily, steady state, patients | 2580 nM |
